What is called IC50 is the concentration needed to halve the response being measured.

Active and inactive are the calls of the source. The rule behind the calls is not given here. Numbered stars: 1 amine (or outer) side, 2 acyl side, 3 side chain; on linkers, the order of the positions; unused ones are H or OH. Bridge positions count the residues as written; N and C are the ends. Square brackets hold non-standard residues; d marks the D form. Peptide text beside a SMILES is read from it. Adda = CO[C@@H](Cc1ccccc1)[C@@H](C)/C=C(C)/C=C/[C@H](N[*:1])[C@H](C)C(=O)[*:2]; dAsp(3S-Me) = C[C@H](C(=O)[*:3])[C@@H](N[*:1])C(=O)[*:2]; d(γGlu) = O=C(O)[C@@H](CCC(=O)[*:2])N[*:1]; NMeDha = C=C(NC)C(=O)O

This is an account of results in ChEMBL document CHEMBL2034894, “The structures of three metabolites of the algal hepatotoxin okadaic acid produced by oxidation with human cytochrome P450” (Bioorg Med Chem, 2012).

A short description of assay [1]: Inhibition of PP2A using p-NPP as substrate pretreated for 1 hr by spectrophotometry.
A short description of assay [2]: Inhibition of protein phosphatase 1.
A short description of assay [3]: Reversible inhibition of PP2A using p-NPP as substrate assessed as recovery of enzyme activity at 80 uM […] followed by 4 hrs dialysis by spectrophotometry relative to control. Also on record: scale not given: the % may be the effect or the level left.
A short description of assay [4]: Irreversible inhibition of PP2A using p-NPP as substrate assessed as recovery of enzyme activity pretreated for 1 hr followed by 4 hrs dialysis by spectrophotometry. The gist of the method:
(§1)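 PP2A (0.07 U) was mixed 1:1 by volume with inhibitor solutions in 5% MeOH/H2O (20–100 µM before mixing) at 37 °C; controls got 5% MeOH/H2O alone. Buffer: 50 mM Tris, 2 mM MnCl2, 1.1 mM EDTA, 1.3 mM DTT, 0.125 mg/mL BSA. Samples were dialysed against buffer for 4 h at 5–7 °C, then given p-NPP (7.8 mM final) for 2 h at 37 °C; A405 read against control.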

A short description of assay [5]: Reversible inhibition of PP2A using p-NPP as substrate assessed as recovery of enzyme activity at 100 uM pretreated for […] followed by 4 hrs dialysis by spectrophotometry relative to control. Also on record: scale not given: the % may be the effect or the level left. The gist of the method: as §1

Take `C=C1[C@@H](O)[C@@H]2O[C@]3(CC[C@H](/C=C/[C@@H](C)[C@@H]4CC(C)=C[C@@]5(O[C@H](C[C@@](C)(O)C(=O)O)CC[C@H]5O)O4)O3)CC[C@H]2O[C@@H]1[C@@H](O)C[C@H](C)[C@H]1O[C@]2(CC[C@H]1C)CC(O)CCO2` (stereo partly specified): in assay [1], the IC50 amounted to 0.94 nM. Besides, the inhibition result in assay [2] is “Active”.

Turning to `C=C1[C@@H](O)[C@@H]2O[C@]3(CC[C@H](/C=C/[C@@H](C)[C@@H]4CC(C)=C[C@@]5(O[C@H](C[C@@](C)(O)C(=O)O)CC[C@H]5O)O4)O3)CC[C@H]2O[C@@H]1[C@@H](O)C[C@H](C)[C@H]1O[C@@]2(CCCCO2)CC[C@H]1C`, the inhibition result in assay [1] and in assay [2] was “Active” each time.

`C=C1[C@@H](O)[C@@H]2O[C@]3(CC[C@H](/C=C/[C@@H](C)[C@@H]4CC(C=O)=C[C@@]5(O[C@H](C[C@@](C)(O)C(=O)O)CC[C@H]5O)O4)O3)CC[C@H]2O[C@@H]1[C@@H](O)C[C@H](C)[C@H]1O[C@@]2(CCCCO2)CC[C@H]1C`: the IC50 in assay [1] was 3.98 nM. Besides, the Activity in assay [3] worked out at 117%. For the same compound, the inhibition result in assay [2] was “Active”.

On to `C=C1C(=O)N[C@H](C)C(=O)N[C@@H](CC(C)C)C(=O)N[C@@H](C(=O)O)[C@H](C)C(=O)N[C@@H](CCCNC(=N)N)C(=O)N[C@@H](/C=C/C(C)=C/[C@H](C)[C@H](Cc2ccccc2)OC)[C@H](C)C(=O)N[C@@H](C(=O)O)CCC(=O)N1C` (R[Adda][d(γGlu)][NMeDha][dA]L[dAsp(3S-Me)]-OH; lactam N-7), for which, in assay [4], the inhibition entry was “Active”.

With `C=C1[C@@H](O)[C@@H]2O[C@]3(CC[C@H](/C=C/[C@@H](C)[C@@H]4CC(CO)=C[C@@]5(O[C@H](C[C@@](C)(O)C(=O)O)CC[C@H]5O)O4)O3)CC[C@H]2O[C@@H]1[C@@H](O)C[C@H](C)[C@H]1O[C@@]2(CCCCO2)CC[C@H]1C`, in assay [1], the IC50 came out at 1.34 nM. The Activity in assay [5] is 113%. Further, the inhibition entry in assay [2] was “Active”.
